Source: ChEMBL document CHEMBL1158040, “Biological activities and 3D QSAR studies of a series of Delisea pulchra (cf. fimbriata) derived natural products” (J Nat Prod, 2006)
Values after ≈ are worked out from the molar mass of the structure shown. Active and inactive are the calls of the source. The calls are words filed in the database; no cut-off is given here.

Assays:
[1] = Selectivity index, ratio of IC50 for human KB cells to IC50 for Plasmodium falciparum W2; assay type: toxicity, cell-based; conditions: KB cells versus Plasmodium falciparum W2, read-out: Ratio IC50
How it was run: (§1)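 Plasmodium falciparum clones were assayed in vitro: D6 (chloroquine-sensitive) and W2 (chloroquine-resistant). IC50 is in μg/mL. The selectivity index is the ratio of the antimalarial to the cytotoxic activity.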

Plasmodium falciparum [2] = assay: Antimalarial activity against chloroquine-sensitive Plasmodium falciparum D6; assay type: functional, organism-based
How it was run: (§2)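 In vitro growth inhibition of Plasmodium falciparum clones D6 (chloroquine-sensitive) and W2 (chloroquine-resistant); IC50 reported in μg/mL.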

Plasmodium falciparum [3] = assay: Antimalarial activity against chloroquine-resistant Plasmodium falciparum W2; assay type: functional, organism-based; how it was run: as §2
KB [4] = assay: Cytotoxicity against human KB cells; assay type: functional; conditions: read-out: ED50 (the source's name)
[5] = Selectivity index, ratio of IC50 for human KB cells to IC50 for Plasmodium falciparum D6; assay type: toxicity, cell-based; conditions: KB cells versus Plasmodium falciparum D6, read-out: Ratio IC50; how it was run: as §1
KB [6] = assay: Cytotoxicity against vinblastine-resistant human KB cells; assay type: functional; conditions: read-out: ED50 (the source's name)
How it was run: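 The vinblastine-resistant KB-V1 line was tested both with and without added vinblastine in the cultured tumour-cell cytotoxicity panel. Results are reported as ED50.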

[7] = target: Human immunodeficiency virus type 1 reverse transcriptase (Human immunodeficiency virus 1, UniProt Q72547); assay: Inhibition of HIV1 RT at 200 uM
How it was run: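 HIV-1 reverse transcriptase inhibition was measured in an ELISA-based system.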

Escherichia coli [8] = assay: Antimicrobial activity against Escherichia coli at 5 ug; assay type: functional, organism-based
How it was run: (§3)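 Direct bioautography: each compound is spotted onto TLC plates and the solvent evaporated. The test organism is then grown directly on the plate. Growth inhibition is scored at the spot as active (+) or very active (++). Where a number is given, it is the radius in mm of the inhibition zone around the spot.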

Micrococcus luteus [9] = assay: Antimicrobial activity against Micrococcus luteus at 5 ug; assay type: functional, organism-based; how it was run: as §3
Micrococcus luteus [10] = assay: Antimicrobial activity against Micrococcus luteus at 1 ug; assay type: functional, organism-based; how it was run: as §3
Micrococcus luteus [11] = assay: Antimicrobial activity against Micrococcus luteus at 0.1 ug; assay type: functional, organism-based; how it was run: as §3
[12] = Inhibition of TK assessed as residual activity at 200 ug/ml
How it was run: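 The enzyme was tyrosine kinase p56lck, with test compounds at 200 μg/mL. The read-out is the remaining enzyme activity.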

Penicillium oxalicum [13] = assay: Antimicrobial activity against Penicillium oxalicum at 10 ug; assay type: functional; conditions: read-out: IZ; how it was run: as §3
Penicillium oxalicum [14] = assay: Antimicrobial activity against Penicillium oxalicum at 1 ug; assay type: functional; conditions: read-out: IZ; how it was run: as §3
Bacillus subtilis [15] = assay: Antimicrobial activity against Bacillus subtilis at 5 ug; assay type: functional, organism-based; how it was run: as §3
Penicillium oxalicum [16] = assay: Antimicrobial activity against Penicillium oxalicum at 5 ug; assay type: functional; conditions: read-out: IZ; how it was run: as §3
Micrococcus luteus [17] = assay: Antimicrobial activity against Micrococcus luteus at 10 ug; assay type: functional, organism-based; how it was run: as §3
Penicillium oxalicum [18] = assay: Antimicrobial activity against Penicillium oxalicum at 0.1 ug; assay type: functional; conditions: for zone of inhibition at 0.1 µg/disc: read-out: IZ; how it was run: as §3
LNCaP = assay: Cytotoxicity against human LNCAP cells; assay type: functional; conditions: read-out: ED50 (the source's name)
Lu1 = assay: Cytotoxicity against human Lu1 cells; assay type: functional; conditions: read-out: ED50 (the source's name)
Escherichia coli [19] = assay: Antimicrobial activity against Escherichia coli at 10 ug; assay type: functional, organism-based; how it was run: as §3
Bacillus subtilis [20] = assay: Antimicrobial activity against Bacillus subtilis at 10 ug; assay type: functional, organism-based; how it was run: as §3
ZR-75-1 = assay: Cytotoxicity against human ZR-75-1 cells; assay type: functional; conditions: read-out: ED50 (the source's name)
KB [21] = assay: Cytotoxicity against vinblastine-sensitive human KB cells; assay type: functional; conditions: read-out: ED50 (the source's name)
Escherichia coli [22] = assay: Antimicrobial activity against Escherichia coli at 1 ug; assay type: functional, organism-based; how it was run: as §3
Bacillus subtilis [23] = assay: Antimicrobial activity against Bacillus subtilis at 0.1 ug; assay type: functional, organism-based; how it was run: as §3
Escherichia coli [24] = assay: Antimicrobial activity against Escherichia coli at 0.1 ug; assay type: functional, organism-based; how it was run: as §3
Bacillus subtilis [25] = assay: Antimicrobial activity against Bacillus subtilis at 1 ug; assay type: functional, organism-based; how it was run: as §3
Penicillium oxalicum [26] = assay: Antimicrobial activity against Penicillium oxalicum at 0.01 ug; assay type: functional; how it was run: as §3
Monocyte [27] = assay: Inhibition of LPS-stimulated IL1 production in human monocytes; assay type: functional, cell-based
[28] = Inhibition of PKC
Monocyte [29] = assay: Inhibition of IL1 biosynthesis in human monocytes; assay type: functional, cell-based

| SMILES | selectivity ratio [1] | IC50 (Plasmodium falciparum [2]) [µg/mL] | IC50 (Plasmodium falciparum [3]) [µg/mL] | EC50 (KB [4]) [µg/mL] | selectivity ratio [5] | EC50 (KB [6]) [µg/mL] | IC50 [7] [µM] | Activity (Escherichia coli [8]) | Activity (Micrococcus luteus [9]) | Activity (Micrococcus luteus [10]) | zone of inhibition at 10 µg/disc (Penicillium oxalicum [13]) [mm] | zone of inhibition at 1 µg/disc (Penicillium oxalicum [14]) [mm] | Activity (Bacillus subtilis [15]) | zone of inhibition at 5 µg/disc (Penicillium oxalicum [16]) [mm] | Activity (Micrococcus luteus [17]) | Activity (Escherichia coli [19]) | Activity (Bacillus subtilis [20]) | Activity (Escherichia coli [22]) | Activity (Escherichia coli [24]) | Activity (Bacillus subtilis [25]) | other results |
| --- | --- | --- | --- | --- | --- | --- | --- | --- | --- | --- | --- | --- | --- | --- | --- | --- | --- | --- | --- | --- | --- |
| C[C@@H]1CC[C@H]2[C@@H](C)C(=O)O[C@@H]3O[C@@]4(C)CC[C@@H]1[C@]32OO4 [ARTEMISININ] | > 3280 | 0.001 (≈ 0.00354 µM) | 0.006 (≈ 0.0213 µM) | > 20 | > 18200 |  |  |  |  |  |  |  |  |  |  |  |  |  |  |  |  |
| CCC[C@@H](O)C1=C(Br)/C(=C/Cl)OC1=O |  | 5.9 (≈ 21 µM) | > 10 | 0.4 (≈ 1.42 µM) | < 1 | 1.4 (≈ 4.97 µM) | 700 | Active | Active | Active | 22 | 14 | Active | 18 | Active | Active | Active | Active | Active | Active | Activity (Micrococcus luteus [11]): inactive; Activity [12]: 1.9%; zone of inhibition at 0.1 µg/disc (Penicillium oxalicum [18]): 6 mm; EC50 (LNCaP): 3 µg/mL (≈ 10.7 µM); EC50 (Lu1): 1 µg/mL (≈ 3.55 µM); EC50 (ZR-75-1): 0.4 µg/mL (≈ 1.42 µM); EC50 (KB [21]): 1.2 µg/mL (≈ 4.26 µM); Activity (Bacillus subtilis [23]): inactive |
| CCC[C@@H](OC(C)=O)C1=C(Br)/C(=C/I)OC1=O |  | 4.6 (≈ 11.1 µM) | > 10 | 0.1 (≈ 0.241 µM) | < 1 | 0.2 (≈ 0.482 µM) | 700 | Active | Active | Active | 17 | 9 | Active | 21 | Active | Active | Active | inactive | inactive | Active | Activity (Penicillium oxalicum [26]): inactive; Activity (Micrococcus luteus [11]): Active; zone of inhibition at 0.1 µg/disc (Penicillium oxalicum [18]): 6 mm; EC50 (LNCaP): 2 µg/mL (≈ 4.82 µM); EC50 (Lu1): 1.5 µg/mL (≈ 3.61 µM); EC50 (ZR-75-1): < 0.1 µg/mL; EC50 (KB [21]): 3.6 µg/mL (≈ 8.67 µM); Activity (Bacillus subtilis [23]): inactive |
| CCC(CCC(=O)C(Br)=C(Br)Br)OC(C)=O (stereo unspecified) |  |  |  |  |  |  |  | Active | inactive | inactive | 8 | 6 | Active | 9 | inactive | Active | Active | inactive | inactive | inactive | Activity (Penicillium oxalicum [26]): inactive; Activity [12]: 31.7%; Activity (Penicillium oxalicum [18]): inactive; IC50 (Monocyte [27]): 2 µM; IC50 [28]: ≥ 200 µM; IC50 (Monocyte [29]): 2 µM |
| OC(c1cc(C(F)(F)F)nc2c(C(F)(F)F)cccc12)C1CCCCN1 (stereo unspecified) [MEFLOQUINE] | 4380 | 0.005 (≈ 0.0132 µM) | 0.001 (≈ 0.00264 µM) | 3.5 (≈ 9.25 µM) | 710 |  |  |  |  |  |  |  |  |  |  |  |  |  |  |  |  |
| CCC[C@@H](OC(C)=O)C1=C(Br)C(=C(Br)Br)OC1=O | < 1 | 2.2 (≈ 4.92 µM) | 9.1 (≈ 20.4 µM) | 0.3 (≈ 0.671 µM) | < 1 | 3.5 (≈ 7.83 µM) | 700 | Active | Active | Active | 12 | 10 | Active | 14 | Active | Active | Active | inactive | inactive | Active | zone of inhibition at 0.01 µg/disc (Penicillium oxalicum [26]; read-out: IZ): 3 mm; Activity (Micrococcus luteus [11]): Active; Activity [12]: 1.9%; zone of inhibition at 0.1 µg/disc (Penicillium oxalicum [18]): 6 mm; EC50 (LNCaP): 2.1 µg/mL (≈ 4.7 µM); EC50 (Lu1): 1.1 µg/mL (≈ 2.46 µM); EC50 (ZR-75-1): < 0.1 µg/mL; EC50 (KB [21]): 0.5 µg/mL (≈ 1.12 µM) |
